The results in this text go back to ChEMBL document CHEMBL4765302, “Design, synthesis and biological evaluation of novel histone deacetylase1/2 (HDAC1/2) and cyclin-dependent Kinase2 (CDK2) dual inhibitors against malignant cancer” (Eur J Med Chem, 2020).

In test [1] the test system is NCI-H460. In words: Antiproliferative activity against human H460 cells assessed as reduction in cell growth at 2 uM incubated for 72 hrs by CCK-8 assay relative to control. Format: functional.
Test [2] deals with HCT-116. In words: Induction of apoptosis in human HCT-116 cells assessed as early apoptotic cells at 2 uM incubated for 48 hrs by annexin V-FITC and PI staining based flow cytometry (reference value: 4.14 %). Format: functional.
Test [3] deals with HCT-116. In words: Induction of apoptosis in human HCT-116 cells assessed as necrotic cells at 2 uM incubated for 48 hrs by annexin V-FITC and PI staining based flow cytometry (reference value: 0.124 %). The format is functional.
Test [4] has as its system A-375. In words: Induction of apoptosis in human A-375 cells assessed as viable cells at 2 uM incubated for 48 hrs by annexin V-FITC and PI staining based flow cytometry (reference value: 96.3 %). The settings on record: read-out: Activity. Format: functional.
Test [5] deals with HCT-116. In words: Induction of apoptosis in human HCT-116 cells assessed as viable cells at 2 uM incubated for 48 hrs by annexin V-FITC and PI staining based flow cytometry (reference value: 93.9 %). The conditions noted are these: read-out: Activity. Format: functional.
For test [6], the system named is NCI-H460. In words: Antiproliferative activity against human H460 cells assessed as reduction in cell growth at 8 uM incubated for 72 hrs by CCK-8 assay relative to control. The format is functional.
The test system of test [7] is HCT-116. Description: Induction of apoptosis in human HCT-116 cells assessed as late apoptotic cells at 2 uM incubated for 48 hrs by annexin V-FITC and PI staining based flow cytometry (reference value: 1.88 %). Format: functional.
The subject of test [8] is A-375. Description: Induction of apoptosis in human A-375 cells assessed as late apoptotic cells at 2 uM incubated for 48 hrs by annexin V-FITC and PI staining based flow cytometry (reference value: 2.24 %). Format: functional.
Test [9] concerns HCT-116. Description: Antiproliferative activity against human HCT-116 cells assessed as reduction in cell growth at 8 uM incubated for 72 hrs by CCK-8 assay relative to control. Format: functional.
The subject of test [10] is HepG2. Description: Antiproliferative activity against human HepG2 cells assessed as reduction in cell growth at 2 uM incubated for 72 hrs by CCK-8 assay relative to control. Format: functional.
Test [11] relates to HeLa. In words: Induction of apoptosis in human HeLa cells assessed as early apoptotic cells at 2 uM incubated for 48 hrs by annexin V-FITC and PI staining based flow cytometry (reference value: 0.528 %). The format is functional.
For test [12], the system named is HeLa. In words: Induction of apoptosis in human HeLa cells assessed as necrotic cells at 2 uM incubated for 48 hrs by annexin V-FITC and PI staining based flow cytometry (reference value: 0.124 %). The format is functional.
For test [13], the system named is NCI-H460. In words: Induction of apoptosis in human NCI-H460 cells assessed as viable cells at 2 uM incubated for 48 hrs by annexin V-FITC and PI staining based flow cytometry (reference value: 90.4 %). The format is functional. The settings on record: read-out: Activity.
The subject of test [14] is NCI-H460. Description: Antiproliferative activity against human NCI-H460 cells assessed as reduction in cell growth incubated for 72 hrs by CCK-8 assay. The settings on record: NCI-H460, 72 h. Format: functional, cell-based. Put shortly:
(§1)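 IC50 by CCK-8 assay across five solid-tumour lines (HCT116, HepG2, H460, HeLa, A375). Run only for compounds chosen after the single-concentration screen, with CS055 and roscovitine as references.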

For test [15], the system named is A-375. Description: Induction of apoptosis in human A-375 cells assessed as necrotic cells at 2 uM incubated for 48 hrs by annexin V-FITC and PI staining based flow cytometry (reference value: 0.139 %). The format is functional.
Test [16] deals with A-375. Description: Antiproliferative activity against human A-375 cells assessed as reduction in cell growth incubated for 72 hrs by CCK-8 assay. The format is functional, cell-based. The settings on record: A-375, 72 h. Put shortly: as §1
Test [17] has as its system NCI-H460. In words: Induction of apoptosis in human NCI-H460 cells assessed as necrotic cells at 2 uM incubated for 48 hrs by annexin V-FITC and PI staining based flow cytometry (reference value: 0.632 %). Format: functional.
The test system of test [18] is HepG2. In words: Antiproliferative activity against human HepG2 cells assessed as reduction in cell growth at 8 uM incubated for 72 hrs by CCK-8 assay relative to control. Format: functional.
Test [19] relates to HeLa. In words: Induction of apoptosis in human HeLa cells assessed as viable cells at 2 uM incubated for 48 hrs by annexin V-FITC and PI staining based flow cytometry (reference value: 98.5 %). Format: functional. The settings on record: read-out: Activity.
Test [20] concerns HepG2. Description: Antiproliferative activity against human HepG2 cells assessed as reduction in cell growth incubated for 72 hrs by CCK-8 assay. The format is functional, cell-based. The conditions noted are these: HepG2, 72 h. In a few lines:
as §1

Test [21] deals with HCT-116. In words: Antiproliferative activity against human HCT-116 cells assessed as reduction in cell growth incubated for 72 hrs by CCK-8 assay. The format is functional, cell-based. The settings on record: HCT-116, 72 h. Put shortly:
as §1

The subject of test [22] is HeLa. Description: Induction of apoptosis in human HeLa cells assessed as late apoptotic cells at 2 uM incubated for 48 hrs by annexin V-FITC and PI staining based flow cytometry (reference value: 0.870 %). Format: functional.
Test [23] concerns NCI-H460. In words: Induction of apoptosis in human NCI-H460 cells assessed as early apoptotic cells at 2 uM incubated for 48 hrs by annexin V-FITC and PI staining based flow cytometry (reference value: 2.88 %). Format: functional.
Test [24] relates to HeLa. In words: Antiproliferative activity against human HeLa cells assessed as reduction in cell growth incubated for 72 hrs by CCK-8 assay. Format: functional, cell-based. Put shortly: as §1
For test [25], the system named is A-375. Description: Induction of apoptosis in human A-375 cells assessed as early apoptotic cells at 2 uM incubated for 48 hrs by annexin V-FITC and PI staining based flow cytometry (reference value: 1.34 %). Format: functional.
Test [26] deals with HCT-116. Description: Antiproliferative activity against human HCT-116 cells assessed as reduction in cell growth at 2 uM incubated for 72 hrs by CCK-8 assay relative to control. Format: functional.
The test system of test [27] is NCI-H460. In words: Induction of apoptosis in human NCI-H460 cells assessed as late apoptotic cells at 2 uM incubated for 48 hrs by annexin V-FITC and PI staining based flow cytometry (reference value: 6.11 %). Format: functional.
A further test addresses Histone deacetylase 2 (Homo sapiens, UniProt Q92769). Description: Inhibition of recombinant human HDAC2 using FLUOR-DE-LYS-Green as substrate incubated for 10 mins followed by substrate addition and measured after 30 mins by fluorescence based assay. In a few lines:
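IC50 values reported as means of at least two separate determinations, expressed as mean ±SD.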

The target of the next test is Histone deacetylase 1 (Homo sapiens, UniProt Q13547). In words: Inhibition of recombinant human HDAC1 at 10 uM using SIRT1 as substrate incubated for 10 mins followed by substrate addition and measured after 30 mins by fluorescence based assay relative to control. The settings on record: time 40.0 min. In a few lines:
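Enzyme inhibition of HDAC1 measured at a single concentration of 10 µM, tested alongside the cell-growth screen.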

Sequence of Histone deacetylase 1 (Q13547 whole entry): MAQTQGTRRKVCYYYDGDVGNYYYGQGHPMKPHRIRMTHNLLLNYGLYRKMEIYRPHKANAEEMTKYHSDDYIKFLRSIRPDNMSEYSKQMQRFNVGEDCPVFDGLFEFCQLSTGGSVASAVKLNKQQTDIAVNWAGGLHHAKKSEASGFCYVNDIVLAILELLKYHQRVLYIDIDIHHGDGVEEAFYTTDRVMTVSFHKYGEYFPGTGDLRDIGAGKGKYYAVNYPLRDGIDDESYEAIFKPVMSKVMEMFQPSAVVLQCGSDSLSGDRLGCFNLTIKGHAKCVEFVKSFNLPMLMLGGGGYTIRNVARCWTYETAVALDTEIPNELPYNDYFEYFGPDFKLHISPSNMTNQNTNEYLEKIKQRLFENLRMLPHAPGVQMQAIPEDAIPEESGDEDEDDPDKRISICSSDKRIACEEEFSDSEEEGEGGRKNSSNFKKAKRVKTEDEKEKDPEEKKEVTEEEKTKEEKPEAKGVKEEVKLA
Sequence of Histone deacetylase 2 (Q92769 whole entry): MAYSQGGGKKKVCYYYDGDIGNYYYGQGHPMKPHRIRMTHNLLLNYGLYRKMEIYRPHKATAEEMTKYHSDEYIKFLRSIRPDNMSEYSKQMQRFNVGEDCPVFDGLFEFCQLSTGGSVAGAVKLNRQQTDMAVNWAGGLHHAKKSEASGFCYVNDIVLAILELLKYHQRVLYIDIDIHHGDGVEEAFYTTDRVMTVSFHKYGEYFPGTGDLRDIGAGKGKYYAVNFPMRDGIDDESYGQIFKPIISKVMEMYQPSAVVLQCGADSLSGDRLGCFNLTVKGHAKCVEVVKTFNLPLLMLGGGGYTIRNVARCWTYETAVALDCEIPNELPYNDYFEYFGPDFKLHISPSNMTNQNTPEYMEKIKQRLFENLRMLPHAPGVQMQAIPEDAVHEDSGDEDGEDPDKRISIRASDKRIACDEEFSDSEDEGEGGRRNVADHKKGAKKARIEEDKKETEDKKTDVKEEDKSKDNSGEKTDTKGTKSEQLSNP

As for `Nc1ccc(F)cc1NC(=O)c1ccc(CNC(=O)/C=C/c2cccnc2)cc1`, the results for the inhibition at 2 µM in the test on NCI-H460 [1], in the test with HepG2 [10] and in the test with HCT-116 [26] were 1.73%, 8.36% and 65.7%, respectively. The Activity with HCT-116 [2] is reported as 54.6%; with HCT-116 [3], 0.985%; in the test on HCT-116 [7], 3.12%; with A-375 [8] it was 49.5%; with HeLa [11], 0.555%; with HeLa [12], 0.103%. Also, the Activity with A-375 [15] was 1.73%; in the test on NCI-H460 [17], 0.543%; in the test with HeLa [22] it was 1.04%; with NCI-H460 [23], 14.7%; in the test with A-375 [25] it was 14.2%; in the test on NCI-H460 [27], 15.1%. In addition, the viability at 2 µM in the test with A-375 [4] stood at 34.5%; in the test on HCT-116 [5], 41.3%; in the test on NCI-H460 [13], 69.6%; with HeLa [19], 98.3%. Besides, the inhibition at 8 µM with NCI-H460 [6] came to 38.2%; with HCT-116 [9], 73.4%; in the test with HepG2 [18] it was 40.6%. Further, the IC50 in the test on NCI-H460 [14] was 13.3 µM; with A-375 [16], 6.72 µM; in the test on HepG2 [20], 11.7 µM; with HCT-116 [21], 1.49 µM; in the test on HeLa [24], 11 µM; at Histone deacetylase 2, 0.0665 µM.

Turning to `CCC(C)n1cnc2c(NCc3ccc(C(=O)Nc4ccccc4N)cc3)nc(Cl)nc21` (stereo not drawn), the inhibition at 2 µM in the test on NCI-H460 [1] is 47.3%; in the test on HepG2 [10], 45%; with HCT-116 [26], 74.6%. Moreover, the inhibition at 8 µM with NCI-H460 [6] came to 67.7%; with HCT-116 [9], 75.1%; in the test with HepG2 [18], 65%. Besides, the IC50 with NCI-H460 [14] amounted to 4.94 µM; in the test on A-375 [16] it was 2.88 µM; in the test on HepG2 [20], 2.99 µM; in the test with HCT-116 [21] it was 0.72 µM; with HeLa [24] it was 3.03 µM. Further, at Histone deacetylase 1, the inhibition turned out to be 94.7%.

In the case of `Nc1ccccc1NC(=O)c1ccc(Cn2cnc3c(NCc4ccccc4)nc(Cl)nc32)cc1`, the inhibition at 2 µM came to 44.7% in the test on NCI-H460 [1], 7.55% with HepG2 [10] and 68.3% with HCT-116 [26]. For the same compound, the inhibition at 8 µM was determined as 61.2% in the test with NCI-H460 [6], 78.3% with HCT-116 [9] and 62.8% with HepG2 [18]. In addition, the IC50 was determined as 11.2 µM in the test with NCI-H460 [14]; 5.83 µM with A-375 [16]; 7.72 µM in the test on HepG2 [20]; 1.06 µM in the test on HCT-116 [21]; 6.77 µM with HeLa [24]. For the same compound, on Histone deacetylase 1, the inhibition was determined as 76%.

For `Nc1ccccc1NC(=O)c1ccc(Cn2cnc3c(Nc4cccc(Cl)c4)nc(Cl)nc32)cc1`, the results for the inhibition at 2 µM with NCI-H460 [1], in the test with HepG2 [10] and in the test with HCT-116 [26] were 10.3%, 29.9% and 56.2%, respectively. Besides, the inhibition at 8 µM in the test on NCI-H460 [6] came to 67%; with HCT-116 [9], 78.4%; in the test on HepG2 [18] it was 66.7%. Also, the IC50 was 6.58 µM in the test on NCI-H460 [14]; 6.08 µM in the test with A-375 [16]; 9.8 µM with HepG2 [20]; 2.34 µM in the test with HCT-116 [21]; 11.3 µM with HeLa [24]. The inhibition at Histone deacetylase 1 came out at 61.3%.

`CC[C@H](CO)Nc1nc(NCc2ccccc2)c2ncn(C(C)C)c2n1` [SELICICLIB]: the results for the inhibition at 2 µM in the test with NCI-H460 [1], in the test with HepG2 [10] and in the test on HCT-116 [26] were 7.73%, 12% and 23.5%, respectively. Moreover, the Activity in the test on HCT-116 [2] was 83.9%; with HCT-116 [3], 0.24%; with HCT-116 [7], 4.24%; in the test with A-375 [8], 42.3%; in the test on HeLa [11], 4.04%; in the test on HeLa [12], 0.424%. In addition, the Activity with A-375 [15] was found to be 0.189%; in the test on NCI-H460 [17], 3.09%; in the test on HeLa [22] it was 7.16%; with NCI-H460 [23], 14%; with A-375 [25], 7.03%; in the test on NCI-H460 [27], 36%. In addition, the viability at 2 µM amounted to 50.5% with A-375 [4], 11.6% with HCT-116 [5], 47% in the test with NCI-H460 [13] and 88.4% in the test with HeLa [19]. Also, the inhibition at 8 µM in the test with NCI-H460 [6] turned out to be 15.6%; with HCT-116 [9], 29.1%; in the test on HepG2 [18], 22.1%. Besides, the IC50 with NCI-H460 [14] was determined as 11.9 µM; with A-375 [16], 11.8 µM; in the test on HepG2 [20], 8.53 µM; in the test with HCT-116 [21] it was 6.76 µM; in the test on HeLa [24], 11.2 µM.

`Nc1ccccc1NC(=O)c1ccc(Cn2cnc3c(N4CCOCC4)nc(Cl)nc32)cc1`: the inhibition at 2 µM is 5.05% with NCI-H460 [1], 56.9% in the test on HepG2 [10] and 77.7% with HCT-116 [26]. Moreover, the values for the inhibition at 8 µM in the test on NCI-H460 [6], with HCT-116 [9] and with HepG2 [18] were 47%, 80.7% and 71.3%, respectively. The IC50 in the test on NCI-H460 [14] is 6.09 µM; with A-375 [16], 2.68 µM; in the test on HepG2 [20] it was 2.82 µM; in the test with HCT-116 [21] it was 0.45 µM; in the test with HeLa [24] it was 2.03 µM. The inhibition at Histone deacetylase 1 stood at 93.2%.
